Measured values as given in ChEMBL document CHEMBL2203116, “Synthesis and evaluation of novel carbon-11 labeled oxopurine analogues for positron emission tomography imaging of translocator protein (18 kDa) in peripheral organs” (J Med Chem, 2011).

How the values were obtained:
Format in all cases: ADME, organism-based
Lung [1] = assay: Drug uptake in Sprague-Dawley rat lung at 0.18 nmol, iv pretreated with unlabeled (R)-PK11195 by PET scanning; conditions: in vivo
How it was run: (§1)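 Male Sprague-Dawley rats (6–8 weeks old), isoflurane-anesthetized, prone. ROIs on lung, heart, kidney, liver, small intestine and cardiac blood pool. Uptake decay-corrected to injection time and expressed as SUV (body-weight normalized). n = 4, mean ± SD.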

Heart [2] = assay: Drug uptake in Sprague-Dawley rat heart at 0.18 nmol, iv pretreated with unlabeled (R)-PK11195 by PET scanning; conditions: in vivo
How it was run: (§2)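 Isoflurane-anesthetized Sprague-Dawley rats underwent 30-min PET after iv [11C]radioligand, with unlabeled blocker given iv 1 min before tracer. Blockers were (R)-PK11195 at 3.0 mg/kg or AC-5216 at 1.0 mg/kg in 300 μL saline with 10% ethanol and 5% polysorbate 80. Regional uptake was decay-corrected SUV (n = 4).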

Kidney [3] = assay: Drug uptake in Sprague-Dawley rat kidney at 0.18 nmol, iv pretreated with unlabeled (R)-PK11195 by PET scanning; conditions: in vivo; how it was run: as §1
Lung [4] = assay: Drug uptake in Sprague-Dawley rat lung at 0.18 nmol, iv pretreated with unlabeled AC-5216 by PET scanning; conditions: in vivo; how it was run: as §1
Heart [5] = assay: Drug uptake in Sprague-Dawley rat heart at 0.18 nmol, iv pretreated with unlabeled AC-5216 by PET scanning; conditions: in vivo; how it was run: as §2
Kidney [6] = assay: Drug uptake in Sprague-Dawley rat kidney at 0.18 nmol, iv pretreated with unlabeled AC-5216 by PET scanning; conditions: in vivo; how it was run: as §1
Liver [7] = assay: Drug uptake in Sprague-Dawley rat liver at 0.18 nmol, iv pretreated with unlabeled (R)-PK11195 measured after 27.5 mins by PET scanning relative to control; conditions: in vivo
How it was run: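 Male Sprague-Dawley rats, 6-8 weeks old, under isoflurane, prone. An unlabeled TSPO blocking ligand (3.0 mg/kg) was injected 1 min before the iv radioligand (16-18 MBq/200 μL). A liver ROI was decay-corrected and expressed as SUV normalized to injected activity and body weight. The 27.5-min value was compared with unblocked controls; n = 4.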

Liver [8] = assay: Drug uptake in Sprague-Dawley rat liver at 0.18 nmol, iv pretreated unlabeled AC-5216 measured after 27.5 mins by PET scanning relative to control; conditions: in vivo
How it was run: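 Male Sprague-Dawley rats, 6-8 weeks, isoflurane-anesthetized. A blocking TSPO ligand (1.0 mg/kg, in 300 μL saline with 10% ethanol and 5% polysorbate 80) was injected 1 min before iv radioligand (16-18 MBq/200 μL). Liver ROI as decay-corrected SUV (injected activity, body weight), 27.5-min value versus controls; n = 4.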

Blood [9] = assay: Drug uptake in Sprague-Dawley rat cardiac blood pool at 0.18 nmol, iv after 27.5 mins by PET scanning; conditions: in vivo
How it was run: (§3)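 Isoflurane-anesthetized male Sprague-Dawley rats lay prone and received an iv bolus of [11C]radioligand in 200 μL. 3D list-mode emission scans ran 30 min from injection. Regions of interest were drawn on the organs and cardiac blood pool. Uptake was decay-corrected to injection time and expressed as SUV (normalized to injected radioactivity and body weight). Values are mean of n = 4.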

Liver [10] = assay: Drug uptake in Sprague-Dawley rat liver at 0.18 nmol, iv after 27.5 mins by PET scanning; conditions: in vivo; how it was run: as §1
Lung [11] = assay: Drug uptake in Sprague-Dawley rat lung at 0.18 nmol, iv up to 30 mins by PET scanning; conditions: in vivo, 0.5 h; how it was run: as §1
Heart [12] = assay: Drug uptake in Sprague-Dawley rat heart at 0.18 nmol, iv up to 30 mins by PET scanning; conditions: in vivo, 0.5 h; how it was run: as §3
Kidney [13] = assay: Drug uptake in Sprague-Dawley rat kidney at 0.18 nmol, iv up to 30 mins by PET scanning; conditions: in vivo, 0.5 h; how it was run: as §1
Liver [14] = assay: Drug uptake in Sprague-Dawley rat liver at 0.18 nmol, iv up to 30 mins by PET scanning; conditions: in vivo, 0.5 h; how it was run: as §1
Blood [15] = assay: Drug uptake in Sprague-Dawley rat cardiac blood pool at 0.18 nmol, iv up to 30 mins by PET scanning; conditions: in vivo, 0.5 h; how it was run: as §3
Intestine = assay: Drug uptake in Sprague-Dawley rat small intestine at 0.18 nmol, iv up to 30 mins by PET scanning; conditions: in vivo, 0.5 h; how it was run: as §1
Lung [16] = assay: Drug uptake in Sprague-Dawley rat lung at 0.18 nmol, iv after 2 mins by PET scanning; conditions: in vivo; how it was run: as §1
Heart [17] = assay: Drug uptake in Sprague-Dawley rat heart at 0.18 nmol, iv after 2 mins by PET scanning; conditions: in vivo; how it was run: as §3
Kidney [18] = assay: Drug uptake in Sprague-Dawley rat kidney at 0.18 nmol, iv after 2 mins by PET scanning; conditions: in vivo; how it was run: as §1
Liver [19] = assay: Drug uptake in Sprague-Dawley rat liver at 0.18 nmol, iv after 2 mins by PET scanning; conditions: in vivo; how it was run: as §1
Blood [20] = assay: Drug uptake in Sprague-Dawley rat cardiac blood pool at 0.18 nmol, iv after 2 mins by PET scanning; conditions: in vivo; how it was run: as §3
Lung [21] = assay: Drug uptake in Sprague-Dawley rat lung at 0.18 nmol, iv after 27.5 mins by PET scanning; conditions: in vivo; how it was run: as §1
Heart [22] = assay: Drug uptake in Sprague-Dawley rat heart at 0.18 nmol, iv after 27.5 mins by PET scanning; conditions: in vivo; how it was run: as §3
Kidney [23] = assay: Drug uptake in Sprague-Dawley rat kidney at 0.18 nmol, iv after 27.5 mins by PET scanning; conditions: in vivo; how it was run: as §1
Kidney [24] = assay: Drug uptake in iv dosed Sprague-Dawley rat kidney upto 30 mins by PET scanning; conditions: in vivo, 0.5 h
How it was run: (§4)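 Comparator radioligand 15–20 MBq/200 μL (0.15–0.18 nmol) injected iv into isoflurane-anesthetized male Sprague-Dawley rats. ROI time–activity curves for lung, heart, kidney, liver and cardiac blood pool. Uptake as decay-corrected SUV normalized to injected activity and body weight. n = 4, mean ± SD.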

Liver [25] = assay: Drug uptake in iv dosed Sprague-Dawley rat liver upto 30 mins by PET scanning; conditions: in vivo, 0.5 h; how it was run: as §4
Blood [26] = assay: Drug uptake in iv dosed Sprague-Dawley rat cardiac blood pool up to 30 mins by PET scanning; conditions: in vivo, 0.5 h; how it was run: as §4
Lung [27] = assay: Drug uptake in iv dosed Sprague-Dawley rat lung after 1 min by PET scanning; conditions: in vivo; how it was run: as §4
Lung [28] = assay: Drug uptake in iv dosed Sprague-Dawley rat lung after 27.5 mins by PET scanning; conditions: in vivo; how it was run: as §4
Heart [29] = assay: Drug uptake in iv dosed Sprague-Dawley rat heart after 10 mins by PET scanning; conditions: in vivo; how it was run: as §4
Kidney [30] = assay: Drug uptake in iv dosed Sprague-Dawley rat kidney after 10 mins by PET scanning; conditions: in vivo; how it was run: as §4
Heart [31] = assay: Drug uptake in iv dosed Sprague-Dawley rat heart upto 30 mins by PET scanning; conditions: in vivo, 0.5 h; how it was run: as §4

CCN(Cc1cccnc1)C(=O)Cn1c(=O)n([11CH3])c2cnc(-c3ccccc3)nc21
Drug uptake (Lung [1]): Not Active | Drug uptake (Heart [2]): Not Active | Drug uptake (Kidney [3]): Not Active | Drug uptake (Lung [4]): Not Active | Drug uptake (Heart [5]): Not Active | Drug uptake (Kidney [6]): Not Active | fold change (FC) (Liver [7]): 1.5 | fold change (FC) (Liver [8]): 1.5 | SUV (Blood [9]): 0.4 | SUV (Liver [10]): 0.5 | Drug uptake (Lung [11]): Active | Drug uptake (Heart [12]): Active | Drug uptake (Kidney [13]): Active | Drug uptake (Liver [14]): Active | Drug uptake (Blood [15]): Active | Drug uptake (Intestine): Active | SUV (Lung [16]): 3.4 | SUV (Heart [17]): 4.6 | SUV (Kidney [18]): 3.3 | SUV (Liver [19]): 1.6 | SUV (Blood [20]): 3 | SUV (Lung [21]): 0.5 | SUV (Heart [22]): 0.9 | SUV (Kidney [23]): 1

CC[C@@H](C)N([11CH3])C(=O)c1cc2ccccc2c(-c2ccccc2Cl)n1
Drug uptake (Kidney [24]): Active | Drug uptake (Liver [25]): Active | Drug uptake (Blood [26]): Active | Drug uptake (Lung [27]): Active | Drug uptake (Lung [28]): Active | Drug uptake (Heart [29]): Active | Drug uptake (Kidney [30]): Active | Drug uptake (Heart [31]): Active
